Source: PubChem
Fam108B inh: mouse Fam108B serine hydrolase inhibitors, primary screen, counter-screen for RBBP9 inhibitor project, biochemical, fluorescence polarization | inhibition, % at 9.51 µM | recombinant Fam108B, FP-Rh probe fluorescence polarization | 0.33% of 300,000 active;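 active means inhibition above the screen mean inhibition plus 3 SD, computed separately per campaign, cut at about 18% in these data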;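 further: inhibitors lower polarization as less probe binds the enzyme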
RBBP9 inhibitor: human RBBP9 inhibitors, primary screen, biochemical, fluorescence polarization, FP-Rh probe, HTS; recombinant RBBP9; inhibition, % at 7.94 µM; 0.2% of 220,000 active; AID 1515, 2009;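 active means inhibition above the campaign mean of all tested compounds plus 3 SD, cut at about 14% in these data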;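 further: plate controls were DMSO wells with RBBP9 for no effect and wells lacking RBBP9 protein for full effect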
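Test system: recombinant human RBBP9; Timing: 30 min then 45 min, 25 °C; Detection: fluorescence polarization; Control set: RBBP9 with DMSO as uninhibited control, no-protein wells as full inhibition; Compound dosing: one concentration, 7.94 µM nominal, 0.794% DMSO; Probe or stimulus: FP-Rh activity-based probe, 375 nM before mixing.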
LYPLA2 inh: LYPLA2 inhibitors, primary screen, counter-screen for PME1 inhibitor project, biochemical, fluorescence polarization, FP-Rh probe ABPP; Acyl-protein thioesterase 2 (Homo sapiens), O95372; recombinant LYPLA2; inhibition, % at 5.9 µM; 0.38% of 320,000 active;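 active means inhibition above the screen-wide mean plus 3 SD, limit set per campaign, cut at about 26% in these data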;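 further: 0% = LYPLA2 with DMSO and 100% = wells lacking LYPLA2 enzyme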
LYPLA1 counter: LYPLA1 inhibitors, primary screen, counter-screen for PME1 inhibitor project, biochemical, fluorescence polarization, FP-Rh probe ABPP; Acyl-protein thioesterase 1 (Homo sapiens), O75608; recombinant LYPLA1; inhibition, % at 5.9 µM; 0.16% of 320,000 active; AID 2174, 2009;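 active means inhibition above the mean of all tested compounds plus 3 SD, set per campaign, cut at about 14% in these data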;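 further: inhibitors block serine hydrolase probe labeling of LYPLA1 so polarization falls; 0% = enzyme with DMSO and 100% = wells lacking LYPLA1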
Target sequence (O75608 whole entry, looked up): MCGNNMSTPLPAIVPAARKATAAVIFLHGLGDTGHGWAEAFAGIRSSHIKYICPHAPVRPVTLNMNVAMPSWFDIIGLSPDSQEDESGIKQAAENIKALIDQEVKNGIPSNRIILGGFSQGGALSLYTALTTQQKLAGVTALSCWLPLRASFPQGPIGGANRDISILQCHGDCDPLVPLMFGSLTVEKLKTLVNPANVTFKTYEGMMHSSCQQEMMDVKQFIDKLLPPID
PME-1 primary: PME-1 inhibitors via competitive probe labeling, primary screen, biochemical, fluorescence polarization, FP-Rh probe, HTS | Protein phosphatase methylesterase 1 (Homo sapiens), Q9Y570 | recombinant PME-1 | inhibition, % at 5.9 µM | 0.53% of 320,000 active | AID 2130, 2009;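 active means inhibition above the campaign mean of all compounds plus 3 SD, cut at about 26% in these data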;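 further: competitive labeling of PME-1 active site by serine hydrolase directed probe; 0% = PME-1 with DMSO and 100% = wells lacking PME-1 enzyme; inhibitors block probe labeling so polarization falls and inhibition rises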
Target sequence (Q9Y570 whole entry, looked up): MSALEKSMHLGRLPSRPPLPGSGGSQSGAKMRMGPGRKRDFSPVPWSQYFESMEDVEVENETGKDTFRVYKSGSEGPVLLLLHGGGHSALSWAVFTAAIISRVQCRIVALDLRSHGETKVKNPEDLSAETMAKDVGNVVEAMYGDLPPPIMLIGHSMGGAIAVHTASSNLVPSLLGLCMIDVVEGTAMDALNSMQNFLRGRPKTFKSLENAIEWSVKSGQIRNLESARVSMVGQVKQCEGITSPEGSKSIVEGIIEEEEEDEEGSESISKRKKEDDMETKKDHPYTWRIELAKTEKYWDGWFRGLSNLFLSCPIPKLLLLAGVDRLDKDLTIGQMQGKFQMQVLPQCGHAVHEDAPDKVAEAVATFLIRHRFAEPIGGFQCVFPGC
Starred values were filed as active, the others as inactive; nt = not tested or not shown. This is a sample that favours compounds with a hit; in the whole collection about 0.99% have one here.

SMILES | Fam108B inh | RBBP9 inhibitor | LYPLA2 inh | LYPLA1 counter | PME-1 primary
CC1CCN(C(=O)CCc2ccc(Oc3cc([N+](=O)[O-])cc([N+](=O)[O-])c3)cc2)CC1 | 4 | -2 | 37* | 4 | 7
Cc1c(C(=O)N/N=C/c2ccc(O)c(Br)c2)sc(N)c1C#N | 7 | -6 | 4 | -1 | 29*
Cc1ccccc1C(=O)Nc1ccnn1C1CCN(C2CCSCC2)CC1 | 0 | nt | 4 | 2 | -1
CCOC(=O)c1c(C)[nH]c(C2=NNC(=Nc3ccc(OCC)cc3)SC2)c1C | 7 | 7 | 0 | -9 | 28*
CCOc1ccc(N=Nc2c(=O)[nH]n3c(=O)c4c([nH]c23)CCCC4)cc1 | 5 | 0 | 2 | -1 | 44*
COc1cc(C(O)P(=O)(OCCC(C)C)c2ccc(N(C)C)cc2)cc(OC)c1OC (stereo not drawn) | 3 | -12 | 4 | 0 | 7
O=C(OCCOCCN=C1NS(=O)(=O)c2ccccc21)c1ccccc1Br | -1 | nt | -1 | 0 | 34*
Clc1cccc(C2Nc3cccc4cccc(c34)N2)c1 | 18 | nt | -7 | -11 | 1
Cc1nc2ccccc2c(=O)n1N(c1ccccc1)c1ccccc1 | 1 | 3 | 5 | 2 | -2
CCOC(=O)CCc1c(C)nc(SCCCn2c(=O)[nH]c3ccccc32)c(C#N)c1C | -4 | -4 | 7 | 2 | 26*
CC1(C)OC(=O)C(=CNc2cccc(O)c2)C(=O)O1 | 1 | -3 | 12 | 1 | -3
O=C(Nn1cnc2ccccc2c1=O)c1ccccc1Cl | -2 | -1 | 3 | 0 | 5
COc1cc(/C=C2/CCc3ccccc3C2=O)cc(OC)c1OC | -3 | -3 | 30* | 5 | 9
Cc1cc(NC(=O)CSc2nc3ccccc3c(=O)n2C2CCCC2)no1 | 1 | -9 | -3 | -3 | 27*
CC1(C)CC(=O)C2=C(C1)N(CCN1CCOCC1)C1=C(C(=O)CC(C)(C)C1)C2c1cccc(F)c1 | -1 | -5 | -2 | 2 | 28*
CCOc1ccc(/C=C2\SC(=S)N(C(C(=O)O)c3ccccc3)C2=O)cc1OC (stereo not drawn) | 2 | -7 | 0 | 2 | 35*
CCOc1ccc(CCNC(=O)COC(=O)/C=C/c2ccccc2OC)cc1OCC | -1 | nt | 0 | 2 | 3
CN1C(=O)C2(OCCCO2)c2ccccc21 | 5 | nt | 5 | -2 | -2
O=C(NC1CCc2ccccc21)c1cc(COc2ccc(F)cc2Cl)on1 (stereo not drawn) | 2 | -2 | 5 | 1 | 2
O=C(CSc1nnc(-c2ccccn2)o1)Nc1ccccc1Cl | 1 | nt | 1 | 1 | 3
COC(=O)c1ccc(NC(=O)C(=O)N2CCN(C(=S)Nc3cccc(OC)c3)CC2)cc1 | 1 | -6 | 56* | -7 | 1
Cc1ccc(S(=O)(=O)N2CCCCC2)cc1NC(=O)COC(=O)c1ccc2c(c1)OCO2 | -3 | -7 | 2 | -3 | 40*
COC(=O)c1ccc(N(CC(=O)NC2CCCCC2)C(=O)CNC(=O)c2ccco2)cc1 | 6 | nt | 13 | 2 | -1
O=C(N/N=C/c1ccc(O)cc1)c1ccncc1 | 0 | nt | 1 | 1 | 0
CCCCCCC(=O)N1CCC(c2nc3c(nnn3Cc3ccccc3Cl)c(=O)[nH]2)CC1 | -3 | -6 | 39* | 7 | 27*
SMILES | Fam108B inh | RBBP9 inhibitor | LYPLA2 inh | LYPLA1 counter | PME-1 primary
Oc1ccc(-c2nc3ccccc3s2)c(O)c1 | -6 | -10 | -11 | -6 | -6
O=C(Nc1ccc2c(c1)CCC2)c1cc(S(=O)(=O)N2CCN(c3ccccc3)CC2)ccc1Cl | -47 | 1 | -46 | -30 | -43
Cc1cc(NC(=O)c2ccc(Cl)cc2)c(C)cc1O | -1 | 0 | 1 | 0 | -3
COc1ccc2cc3c(N)c(C(=O)NCc4ccco4)sc3nc2c1 | 5 | -6 | -1 | -6 | 35*
O=S(=O)(Nc1ccc(N=Nc2ccc(O)c3ccccc23)cc1)c1ccccc1 | 15 | 4 | 7 | -14 | 39*
CN(C)c1ccc(NC(=O)Nc2ccc3snnc3c2)cc1 | 9 | 8 | 1 | -9 | 32*
COc1ccccc1N(CC(=O)NCCSc1ccccn1)S(=O)(=O)c1ccccc1 | 3 | nt | 2 | -1 | 4
COc1ccc(N2CCN(C(=O)COC(=O)c3oc4ccccc4c3C)CC2)cc1 | nt | nt | 13 | 4 | -1
CCN(CC)c1ccc(/C=N/NC(=O)c2cc3ccccc3[nH]2)cc1 | 4 | nt | -6 | -11 | 14
CN[C@H]1CCc2cc(OC)c(OC)c(OC)c2-c2ccc(N(C)CC(OC)OC)c(=O)cc21 | 1 | nt | 1 | 4 | 0
N#Cc1cc([N+](=O)[O-])ccc1N1CCN(c2ccccc2O)CC1 | 3 | 7 | 15 | 1 | 5
COc1cc(/C=C2\CC/C(=C\c3cc(OC)c(O)c(OC)c3)C2=O)cc(OC)c1O | -6 | 19* | -20 | -15 | -7
O=C(O)CCCNc1cc(N2CCC3(CC2)OCCO3)c2noc3c2c1C(=O)c1ccccc1-3 | 35* | 6 | -1 | 1 | -2
O=c1[nH]c(Nc2ccccc2)cc2cc(Br)ccc12 | 16 | nt | 6 | -3 | 18
Cc1cc(C)nc(N/C(=N\S(=O)(=O)Cc2ccccc2)Nc2ccc(F)c(Cl)c2)n1 | 1 | -5 | -3 | -7 | -4
COc1ccc(Oc2c(C)oc3c(CN4CCOCC4)c(O)ccc3c2=O)cc1 | 1 | -6 | 10 | 13 | -6
O=C(COC(=O)c1ccc(Br)cc1)NCc1ccccc1 | 2 | -5 | 4 | -1 | 2
C/C(=N\NC(=O)c1ccc(N/N=C(\C)c2ccc(O)cc2)cc1)c1ccc(O)cc1 | 16 | 2 | 3 | -7 | 28*
COc1cc(NC(=O)C2CCCO2)c(OC)cc1Cl (stereo not drawn) | 2 | -8 | -5 | 1 | -13
O=C(CN1CCN(S(=O)(=O)c2ccc(Br)cc2)CC1)N/N=C/c1cc([N+](=O)[O-])ccc1Cl | 2 | -3 | -2 | -1 | 27*
CNC(=O)c1c(NC(=O)c2ccc(S(=O)(=O)N3CCCC3)cc2)sc2c1CCN(C(C)C)C2 | 3 | nt | 5 | -2 | 34*
O=C(CSc1nc(C2CC2)nc2ccccc12)N1c2ccccc2Sc2ccc(C(F)(F)F)cc21 | -2 | -2 | 1 | -5 | 2
CCOC(=O)c1[nH]c2c(c1-c1ccc(OC)cc1)C(=O)CC(c1ccc(OC)c(OC)c1)C2 (stereo not drawn) | -3 | -6 | 0 | 2 | -3
CCCCN(CCCC)CCNC(=O)c1cn(CC)c2ccc(S(=O)(=O)N(C)C3CCCCC3)cc2c1=O | 1 | nt | 5 | -1 | 82*
CCn1c(Cc2ccccc2)nnc1SCC(=O)c1c(N)n(C2CC2)c(=O)[nH]c1=O | nt | nt | 4 | 0 | 3
